Reference: ChEMBL document CHEMBL1156656, “HIV-1 ribonuclease H inhibitory phenolic glycosides from Eugenia hyemalis” (J Nat Prod, 2008)
pIC50: −log10 of the molar value. Active and inactive are the calls of the source. No cut-off for these calls is given here.

Columns and labels:
[1] = Inhibition of human RNase H by FRET assay
Outline: (§1)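 RNase H enzymes (HIV-1, HIV-2, human) assayed by high-throughput fluorescence resonance energy transfer (FRET) cleavage assay; extracts run in presence of 1% bovine serum albumin.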

[2] = Inhibition of HIV2 RNase H by FRET assay; design: species or system Human immunodeficiency virus 2; outline: as §1
[3] = Inhibition of HIV1 RNase H by FRET assay; design: species or system Human immunodeficiency virus 1; outline: as §1
[4] = test system: Escherichia coli; assay: Inhibition of Escherichia coli RNase H by FRET assay
[5] = test system: Human immunodeficiency virus; assay: Antiviral activity against HIV-RF in human CEM-SS cells assessed as cytopathogenicity at 20 ug/ml; assay type: functional, organism-based
Outline: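 Human CEM-SS T cells infected with HIV-1 strain RF; XTT-based cell viability read-out of protection from viral cytopathic effect; highest dose tested 20 μg/mL.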

In the case of `C[C@H]1O[C@H](Oc2c(-c3ccc(O)cc3)oc3cc(O)cc(O)c3c2=O)[C@@H](O)[C@@H](OC(=O)c2cc(O)c(O)c(O)c2)[C@H]1O`, the pIC50 [1] was 5.14, the pIC50 [2] was 5.04 and the pIC50 [3] was < 4.77. For the same compound, the Activity [4] was “inactive”.

For `O=C(O[C@H]1[C@H](Oc2ccc(O)cc2)O[C@H](CO)[C@@H](O)[C@@H]1O)c1cc(O)c(O)c(O)c1`, the pIC50 [1] was < 4.63, the pIC50 [2] was < 4.63 and the pIC50 [3] was < 4.63. For the same compound, the Activity [4] was “inactive”.

In the case of `O=C(OC[C@H]1O[C@@H](Oc2ccc(O)cc2)[C@H](OC(=O)c2cc(O)c(O)c(O)c2)[C@@H](O)[C@@H]1O)c1cc(O)c(O)c(O)c1`, the pIC50 [1] was 6.26, the pIC50 [2] was 6.55 and the pIC50 [3] was 5.30. The Activity [4] was “inactive”.

With `O=C(OC[C@H]1O[C@@H](Oc2ccc(O)cc2)[C@H](OC(=O)c2cc(O)c(O)c(O)c2)[C@@H](O)[C@@H]1O)c1ccc(O)cc1` [HYEMALOSIDE B] the pIC50 [1] was 5.61, the pIC50 [2] was 5.48 and the pIC50 [3] was < 4.74. For the same compound, the Activity [4] was “inactive”.

In the case of `O=C(O[C@H]1[C@H](O)[C@@H](O)[C@H](Oc2ccc(O)cc2)O[C@@H]1CO)c1cc(O)c(O)c(O)c1`, the pIC50 [1] was < 4.63, the Activity [5] was “inactive” and the pIC50 [2] was < 4.63. For the same compound, the pIC50 [3] was < 4.63 and the Activity [4] was “inactive”.

For `O=C(OC[C@H]1O[C@@H](OC(=O)c2cc(O)c(O)c(O)c2)[C@H](OC(=O)c2cc(O)c(O)c(O)c2)[C@@H](O)[C@@H]1O)c1cc(O)c(O)c(O)c1`, the pIC50 [1] was 6.26, the pIC50 [2] was 6.55 and the pIC50 [3] was 4.99. For the same compound, the Activity [4] was “inactive”.

For `C[C@H]1O[C@H](Oc2c(-c3ccc(O)cc3)oc3cc(O)cc(O)c3c2=O)[C@@H](OC(=O)c2cc(O)c(O)c(O)c2)[C@@H](O)[C@H]1O`, the pIC50 [1] was 5.52, the pIC50 [2] was 5.47 and the pIC50 [3] was < 4.77. For the same compound, the Activity [4] was “inactive”.

`O=C(OC[C@H]1O[C@@H](Oc2ccc(O)cc2)[C@H](OC(=O)c2cc(O)c(O)c(O)c2)[C@@H](OC(=O)c2cc(O)c(O)c(O)c2)[C@@H]1O)c1cc(O)c(O)c(O)c1` [HYEMALOSIDE A] showed a pIC50 [1] of 6.74, a pIC50 [2] of 6.24 and a pIC50 [3] of 5.84. The Activity [4] was “inactive”.

With `C[C@@H]1O[C@@H](Oc2c(-c3ccc(O)c(O)c3)oc3cc(O)cc(O)c3c2=O)[C@H](O)[C@H](O)[C@H]1O` [QUERCITRIN] the pIC50 [1] was 4.90, the pIC50 [2] was 4.67 and the pIC50 [3] was < 4.65. For the same compound, the Activity [4] was “inactive”.

For `O=C(OC[C@H]1O[C@@H](Oc2ccc(O)cc2)[C@H](OC(=O)c2cc(O)c(O)c(O)c2)[C@@H](O)[C@@H]1OC(=O)c1cc(O)c(O)c(O)c1)c1cc(O)c(O)c(O)c1`, the pIC50 [1] was 7.40, the pIC50 [2] was 7.00 and the pIC50 [3] was 6.17. The Activity [4] was “inactive”.

With `O=C(O[C@@H]1[C@@H](OC(=O)c2cc(O)c(O)c(O)c2)[C@H](Oc2ccc(O)cc2)O[C@@H]2COC(=O)c3cc(O)c(O)c(O)c3-c3c(cc(O)c(O)c3O)C(=O)O[C@@H]12)c1cc(O)c(O)c(O)c1` [HYEMALOSIDE C] the pIC50 [1] was 7.15, the pIC50 [2] was 6.08 and the pIC50 [3] was 5.92. The Activity [4] was “inactive”.

For `O=C(OC[C@H]1O[C@@H](Oc2c(-c3ccc(O)cc3)oc3cc(O)cc(O)c3c2=O)[C@H](O)[C@@H](O)[C@@H]1O)c1cc(O)c(O)c(O)c1`, the pIC50 [1] was 5.02, the pIC50 [2] was 5.28 and the pIC50 [3] was < 4.78. The Activity [4] was “inactive”.
